Results published in ChEMBL document CHEMBL4819032, “Structure-based design of highly selective 2,4,5-trisubstituted pyrimidine CDK9 inhibitors as anti-cancer agents” (Eur J Med Chem, 2021).
pKi: −log10 of the molar value. Calls of active or inactive are those of the source. The rule behind the calls is not given here.

Assays:
A2780 [1] = assay: Induction of apoptosis in human A2780 cells assessed as increase in cleaved PARP protein expression at 0.5 to 5 uM after 24 hrs by Western blot analysis; assay type: functional, cell-based; settings: dose 0.5-5 µM
Summary of the method: (§1)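 A2780 cells treated for 24 h over a concentration series, then lysates analysed by Western blotting.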

A2780 [2] = assay: Induction of apoptosis in human A2780 cells assessed as viable cells at 1 uM after 24 hrs by Annexin V-FITC/PI staining based flow cytometric analysis (reference value: 92%); assay type: functional; settings: read-out: Activity
Summary of the method: (§2)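 A2780 cells cultured 24 h in medium alone or with varying inhibitor concentrations, then stained with FITC-annexin V/PI per kit protocol and analysed by flow cytometry. Run in triplicate and repeated at least twice; significance by one-way ANOVA, p < 0.01.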

A2780 [3] = assay: Induction of cell cycle arrest in human A2780 cells assessed as accumulation at G2/M phase at 5 uM after 24 hrs by propidium iodide staining based flow cytometric analysis (reference value: 21.6%); assay type: functional
Summary of the method: (§3)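 4 × 10⁵ A2780 cells cultured 24 h in medium alone or with varying inhibitor concentrations, harvested into hypotonic fluorochrome solution (0.1% sodium citrate, 0.1% Triton X-100, propidium iodide, 100 ug/ml RNase A), and DNA content analysed by flow cytometry. Representative of three independent experiments.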

[4] = biological target: Cyclin-dependent kinase 1/cyclin B1 (Homo sapiens, UniProt P06493); assay: Inhibition of recombinant human full length CDK1/Cyclin B using histone H1 as substrate incubated for 40 mins in presence of [gamma-33P]-ATP by scintillation counting method; assay type: protein-complex assay
Cyclin-dependent kinase 1/cyclin B1, sequence (P06493 whole entry): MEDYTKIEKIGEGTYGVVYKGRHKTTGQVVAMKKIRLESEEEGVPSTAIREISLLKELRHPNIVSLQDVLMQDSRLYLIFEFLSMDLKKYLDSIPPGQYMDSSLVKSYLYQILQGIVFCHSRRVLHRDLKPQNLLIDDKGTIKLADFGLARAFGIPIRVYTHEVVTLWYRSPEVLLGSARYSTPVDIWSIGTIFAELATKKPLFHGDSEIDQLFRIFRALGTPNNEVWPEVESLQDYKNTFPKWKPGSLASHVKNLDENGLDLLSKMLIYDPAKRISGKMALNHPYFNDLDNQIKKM
Cyclin-dependent kinase 1/cyclin B1, sequence (P14635 whole entry, further chain): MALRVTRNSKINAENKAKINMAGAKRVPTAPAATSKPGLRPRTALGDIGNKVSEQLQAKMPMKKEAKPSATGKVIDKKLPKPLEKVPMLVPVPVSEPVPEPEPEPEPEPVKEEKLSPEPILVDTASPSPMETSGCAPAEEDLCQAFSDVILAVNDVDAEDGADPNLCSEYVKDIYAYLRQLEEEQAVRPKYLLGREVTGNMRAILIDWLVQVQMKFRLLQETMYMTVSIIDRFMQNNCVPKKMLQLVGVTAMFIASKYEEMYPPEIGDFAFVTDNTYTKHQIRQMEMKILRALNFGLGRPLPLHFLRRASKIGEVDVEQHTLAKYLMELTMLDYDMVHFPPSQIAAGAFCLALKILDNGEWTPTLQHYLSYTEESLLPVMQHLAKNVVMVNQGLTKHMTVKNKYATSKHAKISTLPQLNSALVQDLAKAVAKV
Summary of the method: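 Radiometric kinase assay with ATP at each kinase's Km(app). IC50 values come from 10-point dose-response curves, and apparent Ki is calculated from IC50 and the kinase's Km(ATP).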

[5] = biological target: Cyclin-dependent kinase 9 (Homo sapiens) (UniProt P50750); assay: Inhibition of CDK9 in human A2780 cells assessed as reduction in RNAP2 phosphorylation at ser2 residues after 24 hrs by Western blot analysis; assay type: cell-based; settings: dose 0.5-5 µM
Cyclin-dependent kinase 9 (Homo sapiens), sequence (P50750 whole entry): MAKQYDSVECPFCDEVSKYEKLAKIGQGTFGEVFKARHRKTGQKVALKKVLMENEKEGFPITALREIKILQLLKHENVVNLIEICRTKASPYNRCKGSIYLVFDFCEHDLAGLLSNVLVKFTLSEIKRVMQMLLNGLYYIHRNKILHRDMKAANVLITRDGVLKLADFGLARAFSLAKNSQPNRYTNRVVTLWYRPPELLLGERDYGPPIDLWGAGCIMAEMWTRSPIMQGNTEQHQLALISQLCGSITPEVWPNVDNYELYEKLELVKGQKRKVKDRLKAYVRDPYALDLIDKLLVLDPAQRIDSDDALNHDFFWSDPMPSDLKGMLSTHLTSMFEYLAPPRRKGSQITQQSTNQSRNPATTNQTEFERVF

A2780 [6] = assay: Induction of cell cycle arrest in human A2780 cells assessed as accumulation at pre-G1 phase after 24 hrs by propidium iodide staining based flow cytometric analysis; assay type: functional; settings: dose 0.5-5 µM; summary of the method: as §3
A2780 [7] = assay: Induction of apoptosis in human A2780 cells assessed as late apoptotic cells at 5 uM after 24 hrs by Annexin V-FITC/PI staining based flow cytometric analysis (reference value: 2.8%); assay type: functional; summary of the method: as §2
A2780 [8] = assay: Induction of apoptosis in human A2780 cells assessed as necrotic cells at 2 uM after 24 hrs by Annexin V-FITC/PI staining based flow cytometric analysis (reference value: 3.6%); assay type: functional; summary of the method: as §2
HCT-116 [9] = assay: Induction of apoptosis in human HCT-116 cells assessed as increase in p21 protein expression at 0.5 to 5 uM after 24 hrs by Western blot analysis; assay type: functional, cell-based; settings: dose 0.5-5 µM
A2780 [10] = assay: Induction of apoptosis in human A2780 cells assessed as viable cells at 2 uM after 24 hrs by Annexin V-FITC/PI staining based flow cytometric analysis (reference value: 92%); assay type: functional; settings: read-out: Activity; summary of the method: as §2
[11] = test system: Aurora kinase A (Homo sapiens), O14965 [UNDEFINED MUTATION]; assay: Inhibition of recombinant human full length Aurora-A I31F mutant using LRRASLG as substrate incubated for 40 mins by scintillation counting method
Aurora kinase A (Homo sapiens), O14965 [UNDEFINED MUTATION], sequence (O14965 whole entry, looked up, stated change not applied): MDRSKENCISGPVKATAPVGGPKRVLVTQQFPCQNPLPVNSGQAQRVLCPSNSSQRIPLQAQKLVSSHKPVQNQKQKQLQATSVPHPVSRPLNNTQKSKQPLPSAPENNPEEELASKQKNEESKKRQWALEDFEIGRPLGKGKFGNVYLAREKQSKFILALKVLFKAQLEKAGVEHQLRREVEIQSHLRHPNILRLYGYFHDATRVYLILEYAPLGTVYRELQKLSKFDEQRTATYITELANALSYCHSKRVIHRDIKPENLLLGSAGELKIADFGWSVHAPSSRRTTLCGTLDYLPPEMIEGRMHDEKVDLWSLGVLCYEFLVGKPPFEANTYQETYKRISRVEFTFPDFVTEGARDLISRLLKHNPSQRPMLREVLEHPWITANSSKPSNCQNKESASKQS
Summary of the method: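 The 60-kinase diversity panel was run as a radiometric assay with ATP at each kinase's Km(app). Compound was tested at one fixed concentration across all kinases.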

HCT-116 [12] = assay: Growth inhibition of human HCT-116 cells after 48 hrs by MTT assay; assay type: functional
A2780 [13] = assay: Induction of cell cycle arrest in human A2780 cells assessed as accumulation at G1/G0 phase at 0.5 uM after 24 hrs by propidium iodide staining based flow cytometric analysis (reference value: 56.7%); assay type: functional; summary of the method: as §3
A549 = assay: Growth inhibition of human A549 cells after 48 hrs by MTT assay; assay type: functional
CDK2/Cyclin A2 = CDK2/Cyclin A2 (Homo sapiens, UniProt P24941); assay: Inhibition of recombinant human full length CDK2/Cyclin A using histone H1 as substrate incubated for 40 mins in presence of [gamma-33P]-ATP by scintillation counting method; assay type: protein-complex assay
MCF7 = assay: Growth inhibition of human MCF7 cells after 48 hrs by MTT assay; assay type: functional
A2780 [14] = assay: Induction of apoptosis in human A2780 cells assessed as increase in p53 protein expression at 0.5 to 5 uM after 24 hrs by Western blot analysis; assay type: functional, cell-based; settings: dose 0.5-5 µM; summary of the method: as §1
A2780 [15] = assay: Induction of apoptosis in human A2780 cells assessed as necrotic cells at 5 uM after 24 hrs by Annexin V-FITC/PI staining based flow cytometric analysis (reference value: 3.6%); assay type: functional; summary of the method: as §2
HCT-116 [16] = assay: Induction of apoptosis in human HCT-116 cells assessed as increase in p53 protein expression at 0.5 to 5 uM after 24 hrs by Western blot analysis; assay type: functional, cell-based; settings: dose 0.5-5 µM
A2780 [17] = assay: Induction of cell cycle arrest in human A2780 cells assessed as accumulation at G1/G0 phase at 2 uM after 24 hrs by propidium iodide staining based flow cytometric analysis (reference value: 56.7%); assay type: functional; summary of the method: as §3
A2780 [18] = assay: Induction of cell cycle arrest in human A2780 cells assessed as accumulation at S phase at 2 uM after 24 hrs by propidium iodide staining based flow cytometric analysis (reference value: 20%); assay type: functional; summary of the method: as §3
A2780 [19] = assay: Induction of cell cycle arrest in human A2780 cells assessed as accumulation at pre-G1 phase at 1 uM after 24 hrs by propidium iodide staining based flow cytometric analysis (reference value: 1.2%); assay type: functional
Homo sapiens = organism: Homo sapiens; assay: Selectivity index, ratio of Ki for inhibition of recombinant human full length […]
HCT-116 [20] = assay: Induction of apoptosis in human HCT-116 cells assessed as reduction in XIAP protein expression after 24 hrs by Western blot analysis; assay type: functional, cell-based; settings: dose 0.5-5 µM
A2780 [21] = assay: Induction of apoptosis in human A2780 cells assessed as early apoptotic cells at 0.5 uM after 24 hrs by Annexin V-FITC/PI staining based flow cytometric analysis (reference value: 1.6%); assay type: functional; summary of the method: as §2
[22] = Growth inhibition of patient derived CLL cells after 48 hrs by annexin V-FITC staining based flow cytometric analysis; assay type: functional; settings: Homo sapiens, CLL-CII
Summary of the method: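 Freshly isolated primary CLL cells (10⁶/mL) in RPMI with 10% foetal calf serum, L-glutamine, penicillin and streptomycin, 37 °C, 5% CO₂, exposed to inhibitor for 48 h. Cells labelled with CD19-APC and annexin V-FITC; apoptosis quantified by flow cytometry in CD19+ cells. LD50 is the concentration killing 50% of CLL cells.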

A2780 [23] = assay: Induction of cell cycle arrest in human A2780 cells assessed as accumulation at pre-G1 phase at 5 uM after 24 hrs by propidium iodide staining based flow cytometric analysis (reference value: 1.2%); assay type: functional
A2780 [24] = assay: Induction of apoptosis in human A2780 cells assessed as reduction in Mcl-1 protein expression after 24 hrs by Western blot analysis; assay type: functional, cell-based; settings: dose 0.5-5 µM; summary of the method: as §1
A2780 [25] = assay: Induction of apoptosis in human A2780 cells assessed as necrotic cells at 1 uM after 24 hrs by Annexin V-FITC/PI staining based flow cytometric analysis (reference value: 3.6%); assay type: functional; summary of the method: as §2
A2780 [26] = assay: Induction of apoptosis in human A2780 cells assessed as increase in p21 protein expression at 0.5 to 5 uM after 24 hrs by Western blot analysis; assay type: functional, cell-based; settings: dose 0.5-5 µM; summary of the method: as §1

CNc1nc(C)c(-c2nc(Nc3cccc(N4CCN5CCC4CC5)c3)ncc2C)s1
Activity (A2780 [1]): Active | viability at 1 µM (A2780 [2]): 74.4% | Activity (A2780 [3]): 23.5% | pKi [4]: 5.93 | inhibition [5]: Dose-Dependent Effect | Activity (A2780 [6]): Dose-Dependent Effect | Activity (A2780 [7]): 47.2% | Activity (A2780 [8]): 2.5% | Activity (HCT-116 [9]): Active | viability at 2 µM (A2780 [10]): 67.9% | inhibition [11]: Active | GI50 (HCT-116 [12]): 1070 nM | Activity (A2780 [13]): 59.8% | GI50 (A549): 1540 nM | pKi (CDK2/Cyclin A2): 5.90 | GI50 (MCF7): 1340 nM | Activity (A2780 [14]): Active | Activity (A2780 [15]): 5.6% | Activity (HCT-116 [16]): Active | Activity (A2780 [17]): 24.3% | Activity (A2780 [18]): 8.3% | Activity (A2780 [19]): 6.5% | Ratio Ki (Homo sapiens): 100 | Activity (HCT-116 [20]): Dose-Dependent Effect | Activity (A2780 [21]): 3.6% | GI50 [22]: 1500 nM | Activity (A2780 [23]): 34% | Activity (A2780 [24]): Dose-Dependent Effect | Activity (A2780 [25]): 3% | Activity (A2780 [26]): Active
